According to ChEMBL document CHEMBL3808334, “Synthesis and in vitro evaluation of novel triazine analogues as anticancer agents and their interaction studies with bovine serum albumin” (Eur J Med Chem, 2016):

Tests used:
Type in all cases: functional
KM12 = assay: Growth inhibition of human KM12 cells assessed as cell growth at 10^-4 M incubated for 48 hrs by sulforhodamine B assay; conditions: KM12, 48 h, read-out: Activity
[1] = Growth inhibition of human SKOV3 cells assessed as cell growth at 10^-6 M incubated for 48 hrs by sulforhodamine B assay; conditions: SK-OV-3, 48 h, read-out: Activity
[2] = Growth inhibition of human TK10 cells assessed as cell growth at 10^-6 M incubated for 48 hrs by sulforhodamine B assay; conditions: TK-10, 48 h, read-out: Activity
[3] = Growth inhibition of human SF539 cells incubated for 48 hrs by sulforhodamine B assay; conditions: SF-539, 48 h
How it was run: (§1)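 Cells were plated at 5,000–40,000 per well according to doubling time and preincubated 24 h at 37 °C in 5% CO2; time-zero plates were then TCA-fixed. Five concentrations (10-fold or ½-log dilutions, DMSO stock) were incubated 48 h. Cells were TCA-fixed, stained with 0.4% SRB and read at 515 nm. GI50 was taken where [(Ti−Tz)/(C−Tz)]×100 = 50.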

[4] = Growth inhibition of human HOP62 cells assessed as cell growth at 10^-8 M incubated for 48 hrs by sulforhodamine B assay; conditions: HOP-62, 48 h, read-out: Activity
EKVX = assay: Growth inhibition of human EKVX cells incubated for 48 hrs by sulforhodamine B assay
How it was run: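 Cells seeded at 5,000–40,000/well according to doubling time and preincubated 24 h at 37 °C, 5% CO2. Time-zero plates were TCA-fixed. DMSO concentrate was diluted in medium with 50 µg/ml gentamicin to give five concentrations (10-fold or ½ log steps), then exposed 48 h. Cells were TCA-fixed, stained with 0.4% SRB and read at 515 nm. Percent growth was taken against time-zero and control; GI50, TGI and LC50 derived.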

[5] = Growth inhibition of human SNB75 cells assessed as cell growth at 10^-5 M incubated for 48 hrs by sulforhodamine B assay; conditions: SNB-75, 48 h, read-out: Activity
HT-29 = assay: Growth inhibition of human HT-29 cells assessed as cell growth at 10 uM incubated for 48 hrs by sulforhodamine B assay; conditions: HT-29, 48 h, read-out: Activity
SK-MEL-28 = assay: Growth inhibition of human SK-MEL-28 cells assessed as cell growth at 10^-4 M incubated for 48 hrs by sulforhodamine B assay; conditions: SK-MEL-28, 48 h, read-out: Activity
[6] = Growth inhibition of human LOXIMVI cells assessed as cell growth at 10^-4 M incubated for 48 hrs by sulforhodamine B assay; conditions: LOX IMVI, read-out: Activity
Malme-3M = assay: Growth inhibition of human MALME-3M cells assessed as cell growth at 10^-7 M incubated for 48 hrs by sulforhodamine B assay; conditions: read-out: Activity
SN12C = assay: Growth inhibition of human SN12C cells assessed as cell growth at 10^-4 M incubated for 48 hrs by sulforhodamine B assay; conditions: read-out: Activity
MDA-MB-468 [7] = assay: Growth inhibition of human MDA-MB-468 cells assessed as cell growth at 10^-4 M incubated for 48 hrs by sulforhodamine B assay; conditions: MDA-MB-468, 48 h, read-out: Activity
A549 = assay: Growth inhibition of human A549/ATCC cells assessed as cell growth at 10^-6 M incubated for 48 hrs by sulforhodamine B assay; conditions: A549, 48 h, read-out: Activity
How it was run: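 Five-dose assay: five concentrations from 10-fold or ½-log serial dilutions. Cells are plated at 5,000–40,000 per well according to doubling time, grown 24 h, then exposed 48 h at 37 °C, 5% CO₂. Fixed with cold 50% TCA (final addition) for 60 min at 4 °C and stained with 0.4% SRB in 1% acetic acid. Bound dye is solubilized in 10 mM Tris base and read at 515 nm. GI₅₀ is where [(Ti−Tz)/(C−Tz)]×100 = 50, with a time-zero plate as Tz.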

[8] = Growth inhibition of human SF268 cells assessed as cell growth at 10^-6 M incubated for 48 hrs by sulforhodamine B assay; conditions: SF-268, 48 h, read-out: Activity
NCI-H460 [9] = assay: Growth inhibition of human NCI-H460 cells assessed as cell growth at 10^-5 M incubated for 48 hrs by sulforhodamine B assay; conditions: NCI-H460, 48 h, read-out: Activity
[10] = Growth inhibition of human SW620 cells incubated for 48 hrs by sulforhodamine B assay; conditions: SW-620, 48 h; how it was run: as §1
NCI-H460 [11] = assay: Growth inhibition of human NCI-H460 cells incubated for 48 hrs by sulforhodamine B assay; conditions: NCI-H460, 48 h; how it was run: as §1
SK-MEL-2 = assay: Growth inhibition of human SK-MEL-2 cells assessed as cell growth at 10^-7 M incubated for 48 hrs by sulforhodamine B assay; conditions: SK-MEL-2, 48 h, read-out: Activity
NCI/ADR-RES = assay: Growth inhibition of human NCI/ADR-RES cells assessed as cell growth at 10^-8 M incubated for 48 hrs by sulforhodamine B assay; conditions: read-out: Activity
[12] = Growth inhibition of human SF268 cells assessed as cell growth at 10^-7 M incubated for 48 hrs by sulforhodamine B assay; conditions: SF-268, 48 h, read-out: Activity
[13] = Growth inhibition of human SKOV3 cells assessed as cell growth at 10^-7 M incubated for 48 hrs by sulforhodamine B assay; conditions: SK-OV-3, 48 h, read-out: Activity
MDA-MB-231 = assay: Growth inhibition of human MDA-MB-231 cells assessed as cell growth at 10^-8 M incubated for 48 hrs by sulforhodamine B assay; conditions: MDA-MB-231, 48 h, read-out: Activity
[14] = Growth inhibition of human Hs 578T cells assessed as cell growth at 10^-7 M incubated for 48 hrs by sulforhodamine B assay; conditions: read-out: Activity
[15] = Growth inhibition of human SNB75 cells assessed as cell growth at 10 uM incubated for 48 hrs by sulforhodamine B assay; conditions: SNB-75, 48 h, read-out: Activity
MDA-MB-468 [16] = assay: Growth inhibition of human MDA-MB-468 cells assessed as cell growth at 10 uM incubated for 48 hrs by sulforhodamine B assay; conditions: MDA-MB-468, 48 h, read-out: Activity
[17] = Growth inhibition of human UO31 cells assessed as cell growth at 10 uM incubated for 48 hrs by sulforhodamine B assay; conditions: UO-31, 48 h, read-out: Activity
[18] = read-out: LC50 (the source's name)
[19] = read-out: pLC50 (the source's name) (converted)

In the case of `c1ccc(-c2nc(Nc3ccc(-c4nc5ccccc5[nH]4)cc3)nc(N3CCOCC3)n2)cc1`, the growth at 100 µM (KM12) was -86%, the growth at 1 µM [1] was 104% and the growth at 1 µM [2] was 119%. The GI50 ([3]; read-out: GI50) was 1420 nM, the CC50 [3, 18] was 6.09 µM and the TGI ([3]; read-out: TGI) was 2940 nM. The GI50 ([3]; read-out: pGI50 (converted)) was 1410 nM, the CC50 [3, 19] was 6.03 µM and the TGI ([3]; read-out: pTGI (converted)) was 2950 nM. The growth at 0.01 µM [4] was 92%, the GI50 (EKVX; read-out: GI50) was 1590 nM and the LC50 (EKVX; read-out: LC50) was 7.33 µM. The TGI (EKVX; read-out: TGI) was 3.42 µM, the GI50 (EKVX; read-out: pGI50 (converted)) was 1580 nM and the LC50 (EKVX; read-out: pLC50 (converted)) was 7.41 µM. It also gave a TGI (EKVX; read-out: pTGI (converted)) of 3.39 µM, a growth at 10 µM [5] of -88% and a growth at 10 µM (HT-29) of -59.9%. The growth at 100 µM (SK-MEL-28) was -72%, the growth at 100 µM [6] was -45% and the growth at 0.1 µM (Malme-3M) was 131%. The growth at 100 µM (SN12C) was -59%, the growth at 100 µM (MDA-MB-468 [7]) was -58% and the growth at 1 µM (A549) was 96%. The growth at 1 µM [8] was 86%, the growth at 10 µM (NCI-H460 [9]) was -70% and the GI50 ([10]; read-out: GI50) was 627 nM. The CC50 [10, 18] was 5.82 µM, the TGI ([10]; read-out: TGI) was 2170 nM and the GI50 ([10]; read-out: pGI50 (converted)) was 631 nM. The CC50 [10, 19] was 5.75 µM, the TGI ([10]; read-out: pTGI (converted)) was 2190 nM and the GI50 (NCI-H460 [11]; read-out: GI50) was 822 nM. For the same molecule, the CC50 (NCI-H460 [11]; [18]) was 6.67 µM, the TGI (NCI-H460 [11]; read-out: TGI) was 2460 nM and the GI50 (NCI-H460 [11]; read-out: pGI50 (converted)) was 813 nM. The CC50 (NCI-H460 [11]; [19]) was 6.61 µM, the TGI (NCI-H460 [11]; read-out: pTGI (converted)) was 2450 nM and the growth at 0.1 µM (SK-MEL-2) was 101%. The growth at 0.01 µM (NCI/ADR-RES) was 95%, the growth at 0.1 µM [12] was 92% and the growth at 0.1 µM [13] was 104%. It also gave a growth at 0.01 µM (MDA-MB-231) of 97%, a growth at 0.1 µM [14] of 94% and a growth at 10 µM [15] of -89.7%. The growth at 10 µM (MDA-MB-468 [16]) was -62.7% and the growth at 10 µM [17] was -60.6%.

Molecule `Clc1ccc(-c2nc(Nc3ccc(-c4nc5ccccc5[nH]4)cc3)nc(N3CCOCC3)n2)cc1` has a growth at 100 µM (KM12) of -67%, a growth at 1 µM [1] of 102% and a growth at 1 µM [2] of 110%. For the same molecule, the GI50 ([3]; read-out: GI50) was 520 nM, the TGI ([3]; read-out: TGI) was 1830 nM and the GI50 ([3]; read-out: pGI50 (converted)) was 525 nM. It also gave a TGI ([3]; read-out: pTGI (converted)) of 1820 nM, a growth at 0.01 µM [4] of 91% and a GI50 (EKVX; read-out: GI50) of 1140 nM. It also gave a TGI (EKVX; read-out: TGI) of 2.63 µM, a GI50 (EKVX; read-out: pGI50 (converted)) of 1150 nM and a TGI (EKVX; read-out: pTGI (converted)) of 2.63 µM. For the same molecule, the growth at 10 µM [5] was -91%, the growth at 10 µM (HT-29) was -78.6% and the growth at 100 µM (SK-MEL-28) was -24%. The growth at 100 µM [6] was 2%, the growth at 0.1 µM (Malme-3M) was 101% and the growth at 100 µM (SN12C) was -14%. The growth at 100 µM (MDA-MB-468 [7]) was -41%, the growth at 1 µM (A549) was 40% and the growth at 1 µM [8] was 3%. The growth at 10 µM (NCI-H460 [9]) was -73%, the GI50 ([10]; read-out: GI50) was 186 nM and the CC50 [10, 18] was 0.742 µM. It also gave a TGI ([10]; read-out: TGI) of 372 nM, a GI50 ([10]; read-out: pGI50 (converted)) of 186 nM and a CC50 [10, 19] of 0.741 µM. The TGI ([10]; read-out: pTGI (converted)) was 372 nM, the GI50 (NCI-H460 [11]; read-out: GI50) was 222 nM and the TGI (NCI-H460 [11]; read-out: TGI) was 491 nM. It also gave a GI50 (NCI-H460 [11]; read-out: pGI50 (converted)) of 224 nM, a TGI (NCI-H460 [11]; read-out: pTGI (converted)) of 490 nM and a growth at 0.1 µM (SK-MEL-2) of 92%. It also gave a growth at 0.01 µM (NCI/ADR-RES) of 98%, a growth at 0.1 µM [12] of 96% and a growth at 0.1 µM [13] of 99%. The growth at 0.01 µM (MDA-MB-231) was 93%, the growth at 0.1 µM [14] was 87% and the growth at 10 µM [15] was -92.6%. For the same molecule, the growth at 10 µM (MDA-MB-468 [16]) was -84% and the growth at 10 µM [17] was -87.6%.
